Results reported in ChEMBL document CHEMBL2396579, “Synthesis and in vitro photocytotoxicity of coumarin derivatives for one- and two-photon excited photodynamic therapy” (J Med Chem, 2013).
≈ marks a conversion by molar mass, not a printed value. Calls of active or inactive are those of the source. No cut-off for these calls is given here.

Key:
HepG2 [1] = assay: Photocytotoxicity against human HepG2 cells assessed as cell viability at 20 uM incubated for 4 hrs prior to 630 mW laser irradiation for 10 mins followed by 24 hrs incubation in dark by CCK-8 assay; assay type: functional; conditions: for viability at 20 µM: HepG2, light or radiation study, read-out: Activity
Method in brief: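 HepG2 cells were incubated with 20 μM photosensitizer for 4 h and split into two equal series. One series received 800 nm femtosecond laser light (1.64 W cm−2, 1 kHz, 130 fs) for 10 min; the other stayed dark as control. Both were held 24 h in the dark before viability was read. Photosensitizer-free cells were also irradiated. Mean ± SD, three replicates.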

[2] = Solubility of the compound in PBS buffer at pH 7.4; assay type: physicochemical
HepG2 [3] = assay: Dark cytotoxicity against human HepG2 cells after 24 hrs by CCK-8 assay; assay type: cell-based; conditions: HepG2, 24 h
Method in brief: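 HepG2 cells exposed to a range of photosensitizer concentrations (tested up to 50 μM) for 24 h without light before the viability test. IC50 is the concentration giving 50% growth inhibition.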

HepG2 [4] = assay: Intracellular ROS generation in human HepG2 cells at 20 uM after 4 hrs by DCFH-DA-based fluorescence analysis; assay type: functional, cell-based
Method in brief: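 Intracellular ROS in HepG2 cells was detected with the probe 2,7-dichlorodihydrofluorescein diacetate (DCFH-DA), which ROS convert to fluorescent 2,7-dichlorofluorescein.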

HepG2 [5] = assay: Photocytotoxicity against human HepG2 cells assessed as growth inhibition incubated for 4 hrs in dark prior to 20 mW cm'-2 laser irradiation for 20 mins followed by 24 hrs incubation in dark by CCK8 assay; assay type: functional, cell-based; conditions: HepG2, light or radiation study
Method in brief: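 HepG2 cells were loaded with photosensitizer for 4 h and then irradiated with a 532 nm laser for 20 min at 20 mW cm−2. They were kept in the dark for 24 h before the viability test. IC50 is the concentration giving 50% growth inhibition.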

[6] = Drug uptake in human HepG2 cell mitochondria at 10 uM after 4 hrs by confocal laser scanning microscopy; assay type: ADME; conditions: hepg2, 4 h
[7] = Octanol-water partition coefficient, log P of the compound; assay type: physicochemical
HepG2 [8] = assay: Cellular uptake in human HepG2 cells at 20 uM after 4 hrs by fluorescence spectrophotometry; assay type: ADME, cell-based; conditions: hepg2, 4 h
Method in brief: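 HepG2 cells were incubated with 20 μM photosensitizer for different times and intracellular concentration was measured at each time point. Mean ± SD, three replicates.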

solubility [2] [mg/mL] | Drug uptake [6] | logP [7] | Drug uptake (HepG2 [8]) | Structure (SMILES) | viability at 20 µM (HepG2 [1]) [%] | IC50 (HepG2 [3]) [µM] | Activity (HepG2 [4]) | IC50 (HepG2 [5]) [µM] | Activity (HepG2 [1])
0.75 (≈ 1010 µM) | Active | 2.2 | Active | CCN(CC)c1ccc2cc(C(=O)/C=C/c3ccc(N(CCOCCOCCOCCOC)CCOCCOCCOCCOC)cc3)c(=O)oc2c1 | 30 | > 50 | Active | 4.6 | 
0.7 (≈ 1060 µM) | Not Active | 1.4 | Active | COCCOCCOCCOCCN(C)c1ccc(/C=C/C(=O)c2cc3ccc(OCCOCCOCCOC)cc3oc2=O)cc1 |  | > 50 | Active | > 50 | inactive
> 10 | Not Active | 0.3 | Active | COCCOCCOCCOCCN(CCOCCOCCOCCOC)c1ccc(/C=C/C(=O)c2cc3ccc(OCCOCCOCCOC)cc3oc2=O)cc1 |  | > 50 | Active | > 50 | inactive

The next lines start with the molecule.

Structure (SMILES) | solubility [2] [mg/mL] | Drug uptake [6] | logP [7] | Drug uptake (HepG2 [8]) | viability at 20 µM (HepG2 [1]) [%] | IC50 (HepG2 [3]) [µM] | Activity (HepG2 [4]) | IC50 (HepG2 [5]) [µM] | Activity (HepG2 [1])
CCN(CC)c1ccc(/C=C/C(=O)c2cc3ccc(OCCOCCOCCOC)cc3oc2=O)cc1 | 0.0011 (≈ 2.16 µM) | Active | 3 | Active | 70 | > 50 | Active | 8.1 | 
CCN(CC)c1ccc2cc(C(=O)/C=C/c3ccc(N(C)CCOCCOCCOCCOC)cc3)c(=O)oc2c1 | 0.026 (≈ 45.9 µM) | Active | 3.4 | Active | 20 | > 50 | Active | 3.9 | 
